From PMC6778631 (Cancer Science, 2019)
Numbering of substitutions follows the chain as printed.

Key:
TF‐1/IDH2‐R140Q cells [1] = test: Erythroid differentiation under EPO, HBG mRNA by qRT-PCR; format: cell-based, human; details: 7 d + 7 d EPO
Summary of the method: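 TF-1 cells carrying doxycycline-inducible IDH2-R140Q got test compound for 7 d in RPMI-1640, 10% FBS, 2 ng/mL hGM-CSF. GM-CSF was then replaced by EPO (2 IU/mL) for another 7 d with compound present. HBG mRNA was measured in cell pellets by SYBR qRT-PCR, with GAPDH primers also used. Means ± SD of triplicates.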

wild‐type IDH2 = molecular target: T1, wild‐type IDH2 (Homo sapiens, UniProt P48735); test: Cellular thermal shift assay in U-87 MG cells; format: binding; details: 1 h treatment
T1 sequence (P48735 40-452): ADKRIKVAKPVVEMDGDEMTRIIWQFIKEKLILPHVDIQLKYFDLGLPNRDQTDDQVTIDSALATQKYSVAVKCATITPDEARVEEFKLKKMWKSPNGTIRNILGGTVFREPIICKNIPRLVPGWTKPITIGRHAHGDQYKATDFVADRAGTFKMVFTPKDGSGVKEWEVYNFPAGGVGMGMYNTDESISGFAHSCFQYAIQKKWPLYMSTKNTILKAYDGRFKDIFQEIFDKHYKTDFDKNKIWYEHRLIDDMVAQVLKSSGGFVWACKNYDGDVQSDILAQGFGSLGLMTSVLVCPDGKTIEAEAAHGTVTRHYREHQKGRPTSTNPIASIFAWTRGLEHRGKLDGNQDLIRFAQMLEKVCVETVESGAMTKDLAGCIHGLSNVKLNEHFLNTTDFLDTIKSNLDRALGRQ

IDH2‐R172K [2] = molecular target: T2, IDH2‐R172K (Homo sapiens, UniProt P48735, R172K); test: Cellular thermal shift assay in U-87 MG cells; format: binding; details: 1 h treatment
T2 sequence (P48735 40-452 R172K): T1 sequence (P48735 40-452) with R133K

IDH2‐R172K [3] = molecular target: T2, IDH2‐R172K; test: Cell-based enzyme assay, lysates of U-87 MG/IDH2-R172K cells; format: biochemical
TF‐1/IDH2‐R172K cells [4] = test: Cell proliferation assay; format: cell-based, human; details: 7 d + 7 d without hGM-CSF
IDH2‐R140Q [5] = molecular target: T3, IDH2‐R140Q (Homo sapiens, UniProt P48735, R140Q); test: Cell-based enzyme assay, lysates of U-87 MG/IDH2-R140Q cells; format: biochemical; details: IC50, inhibition of IDH2-R140Q enzymatic activity
T3 sequence (P48735 40-452 R140Q): T1 sequence (P48735 40-452) with R101Q

U‐87 MG/IDH2‐R140Q cells = test: Cell-based inhibition of 2-HG production; details: Homo sapiens, 72 h, read-out: Inhibition of 2-HG production
IDH2‐WT = molecular target: T4, IDH2‐WT (Homo sapiens, UniProt P48735); test: Cell-based enzyme assay, lysates of U-87 MG/IDH2-WT cells; format: biochemical
T4 sequence (P48735 40-452): T1 sequence (P48735 40-452)

IDH1‐R132H = IDH1‐R132H (Homo sapiens, UniProt O75874, R132H); test: Cell-based enzyme assay, lysates of U-87 MG/IDH1-R132H cells; format: biochemical
TF‐1/IDH2‐R172K cells [6] = test: Erythroid differentiation under EPO, HBG mRNA by qRT-PCR; format: cell-based, human; details: 7 d + 7 d EPO
IDH1‐R132C = IDH1‐R132C (Homo sapiens, UniProt O75874, R132C); test: Cell-based enzyme assay, lysates of U-87 MG/IDH1-R132C cells; format: biochemical
TF‐1/IDH2‐R140Q cells [7] = test: Cell proliferation assay; format: cell-based, human; details: 7 d + 7 d without hGM-CSF
IDH1‐WT = IDH1‐WT (Homo sapiens, UniProt O75874); test: Cell-based enzyme assay, lysates of U-87 MG/IDH1-WT cells; format: biochemical
TF‐1/IDH2‐R140Q cells [8] = test: Cell-based inhibition of 2-HG production; details: Homo sapiens, 72 h, read-out: IC50, anti-2-HG activity
IDH2‐R140Q [9] = molecular target: T3, IDH2‐R140Q; test: Cellular thermal shift assay in U-87 MG cells; format: binding; details: 1 h treatment
TF‐1/IDH2‐R172K cells [10] = test: Cell-based inhibition of 2-HG production; details: Homo sapiens, 72 h, read-out: IC50, anti-2-HG activity
IDH2‐R140Q‐Q316A = molecular target: T5, IDH2‐R140Q‐Q316A (Homo sapiens, UniProt P48735, Q316A/R140Q); test: Cellular thermal shift assay in U-87 MG/IDH2-R140Q-Q316A cells; format: binding; details: 1 h treatment
T5 sequence (P48735 40-452 R140Q/Q316A): T1 sequence (P48735 40-452) with R101Q, Q277A

Sequence of IDH1‐WT (O75874 whole entry): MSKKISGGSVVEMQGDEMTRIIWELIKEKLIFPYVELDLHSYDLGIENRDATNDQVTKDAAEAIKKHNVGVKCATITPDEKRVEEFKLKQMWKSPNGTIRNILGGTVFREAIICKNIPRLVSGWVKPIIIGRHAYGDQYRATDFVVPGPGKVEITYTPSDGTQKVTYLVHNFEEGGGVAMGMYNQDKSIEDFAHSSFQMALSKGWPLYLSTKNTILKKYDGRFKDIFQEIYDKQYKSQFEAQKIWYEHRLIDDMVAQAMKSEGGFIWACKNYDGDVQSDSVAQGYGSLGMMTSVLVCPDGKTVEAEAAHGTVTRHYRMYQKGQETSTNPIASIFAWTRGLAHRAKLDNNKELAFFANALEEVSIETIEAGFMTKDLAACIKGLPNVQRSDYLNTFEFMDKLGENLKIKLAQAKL
Sequence of IDH1‐R132C (O75874 whole entry R132C): as the sequence (O75874 whole entry) above, with R132C counted along it
Sequence of IDH1‐R132H (O75874 whole entry R132H): as the sequence (O75874 whole entry) above, with R132H counted along it

SMILES: CC(C)(O)CNc1nc(Nc2ccnc(C(F)(F)F)c2)nc(-c2cccc(C(F)(F)F)n2)n1 [AG‐221, enasidenib]
- Effect on HBG levels (cell differentiation) (TF‐1/IDH2‐R140Q cells [1]): increased HBG
- Thermal stabilization of wild-type IDH2 (CETSA) (wild‐type IDH2): Neither TQ05310 nor AG‐221 stabilized
- Thermal stabilization of IDH2-R172K (CETSA) (IDH2‐R172K [2]): weak thermal‐stabilization effect
- IC50 (IDH2‐R172K [3]): 625 ± 146 nM
- Effect on cell proliferation (MTT) (TF‐1/IDH2‐R172K cells [4]): did not significantly inhibit proliferation
- IC50 (IDH2‐R140Q [5]): 229 ± 23.2 nM
- inhibition at 0.2 µM (U‐87 MG/IDH2‐R140Q cells): 67.3%
- Inhibitory effect on IDH2-WT enzymatic activity (IDH2‐WT): no apparent inhibitory effects
- Inhibitory effect on IDH1-R132H enzymatic activity (IDH1‐R132H): no apparent inhibitory effects
- Effect on HBG levels (cell differentiation) (TF‐1/IDH2‐R172K cells [6]): increased HBG only in TF‐1/IDH2‐R140Q cells
- Inhibitory effect on IDH1-R132C enzymatic activity (IDH1‐R132C): no apparent inhibitory effects
- Effect on cell proliferation (MTT) (TF‐1/IDH2‐R140Q cells [7]): did not significantly inhibit proliferation
- Inhibitory effect on IDH1-WT enzymatic activity (IDH1‐WT): no apparent inhibitory effects
- IC50 (TF‐1/IDH2‐R140Q cells [8]): 24.7 ± 2.3 nM
- Thermal stabilization of IDH2-R140Q (CETSA) (IDH2‐R140Q [9]): apparent thermal‐stabilization effect
- IC50 (TF‐1/IDH2‐R172K cells [10]): 732 ± 331 nM
- Thermal stabilization in U-87 MG/IDH2-R140Q-Q316A cells (CETSA) (IDH2‐R140Q‐Q316A): lost
